Results reported in ChEMBL document CHEMBL1153955, “Indolylarylsulfones bearing natural and unnatural amino acids. Discovery of potent inhibitors of HIV-1 non-nucleoside wild type and resistant mutant strains reverse transcriptase and coxsackie B4 virus” (J Med Chem, 2009).

Key:
CCRF-CEM = assay: Antiproliferative activity against human CEM cells after 3 days; type: cell-based; details: 72 h
Method in brief: (§1)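 Cells seeded at 5 × 10⁴ to 7.5 × 10⁴ cells/200 µL with or without serial compound dilutions; incubated at 37 °C for 2 days (L1210) or 3 days (Molt4/C8, CEM). Cell numbers counted with a Coulter counter. CC₅₀ = concentration reducing proliferation by 50% versus untreated controls, read from plots of cell number (% of control) against concentration. Means of at least two independent experiments.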

[1] = tested on: Vesicular stomatitis virus; assay: Antiviral activity against VSV in human HEL cells assessed as protection against virus-induced cytopathicity; type: functional, organism-based
[2] = Cytotoxicity against african green monkey Vero cells assessed as drug level causing microscopically detectable alteration of normal cell morphology after 3 days; type: cell-based; details: chlorocebus sabaeus
Method in brief: (§2)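 Serial compound dilutions added to confluent HeLa or Vero monolayers. MCC = minimum concentration causing microscopically detectable alteration of cell morphology after 3 days of incubation.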

Influenza B virus [3] = assay: Antiviral activity against influenza B virus in MDCK cells assessed as reduction of virus-induced cytopathicity by visual cytopathic effect scoring method; type: functional, organism-based
[4] = tested on: Mammalian orthoreovirus 1; assay: Antiviral activity against Reovirus 1 in african green monkey Vero cells assessed as protection against virus-induced cytopathicity; type: functional, organism-based; details: Mammalian orthoreovirus 1, Vero
Method in brief: (§3)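 Confluent cell monolayers inoculated with 100 CCID₅₀ virus. After 1-2 h adsorption, residual virus removed and cultures incubated with varying compound concentrations. Cytopathicity scored once it reached completion in untreated infected controls. EC₅₀ = dose reducing virus-induced cytopathogenicity by 50%.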

Coxsackievirus B4 [5] = assay: Antiviral activity against Coxsackievirus B4 in african green monkey Vero cells assessed as protection against virus-induced cytopathicity; type: functional, organism-based; details: Enterovirus B; method in brief: as §3
Vaccinia virus = assay: Antiviral activity against Vaccinia virus Lederle in human HEL cells assessed as protection against virus-induced cytopathicity; type: functional, organism-based; details: Orthopoxvirus vaccinia
Influenza A virus H3N2 [6] = assay: Antiviral activity against influenza H3N2 virus in MDCK cells assessed as reduction of virus-induced cytopathicity by visual cytopathic effect scoring method; type: functional, organism-based
Influenza A virus H3N2 [7] = assay: Antiviral activity against influenza H3N2 virus in MDCK cells assessed as reduction of virus-induced cytopathicity by MTS method; type: functional, organism-based
L1210 = assay: Antiproliferative activity against mouse L1210 cells after 2 days; type: cell-based; details: L1210, 48 h; method in brief: as §1
Sindbis virus = assay: Antiviral activity against Sindbis virus in african green monkey Vero cells assessed as protection against virus-induced cytopathicity; type: functional, organism-based; method in brief: as §3
Human alphaherpesvirus 1 [8] = assay: Antiviral activity against thymidine kinase deficient and acyclovir resistant HSV1 KOS in human HEL cells assessed as protection against virus-induced cytopathicity; type: functional, organism-based; details: Human alphaherpesvirus 1, KOS
[9] = Cytotoxicity against feline CRFK cells by MTS assay; type: cell-based, Felis catus; details: cat
[10] = tested on: Human immunodeficiency virus 2; assay: Antiviral activity against HIV2 ROD in human CEM cells assessed as protection against virus-induced cytopathicity after 4 days; type: functional, organism-based; details: Human immunodeficiency virus 2, ROD, CCRF-CEM, 96 h
Method in brief: (§4)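 CEM cells (~3 × 10⁵ cells/mL) infected with ~100 CCID₅₀ per mL of HIV-1 (IIIB) or HIV-2 (ROD), then seeded into wells containing compound dilutions. After 4 days at 37 °C, syncytium (giant cell) formation was examined microscopically. EC₅₀ = concentration protecting CEM cells from HIV cytopathicity by 50%.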

Felid alphaherpesvirus 1 = assay: Antiviral activity against Feline herpesvirus in feline […] cells assessed as inhibition of virus-induced cytopathicity; type: functional, organism-based
[11] = target: Human immunodeficiency virus type 1 reverse transcriptase (Human immunodeficiency virus 1, UniProt Q72547); assay: Inhibition of HIV1 reverse transcriptase p66/p51; details: read-out: IC50
[12] = target: Human immunodeficiency virus type 1 reverse transcriptase (Human immunodeficiency virus 1, UniProt Q72547, Y181I); assay: Inhibition of HIV1 reverse transcriptase p66/p51 Y181I mutant; details: read-out: IC50
Method in brief: (§5)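 Substrate was 0.5 µg poly(rA)/oligo(dT) 10:1 (0.3 µM 3′-OH ends) with 10 µM [³H]dTTP, at 37 °C. Acid-precipitable radioactivity was counted on GF/C filters after TCA washes.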

Influenza B virus [13] = assay: Antiviral activity against influenza B virus in MDCK cells assessed as reduction of virus-induced cytopathicity by MTS method; type: functional, organism-based
[14] = target: Human immunodeficiency virus type 1 reverse transcriptase (Human immunodeficiency virus 1, UniProt Q72547, L100I); assay: Inhibition of HIV1 reverse transcriptase p66/p51 L100I mutant; details: read-out: IC50; method in brief: as §5
[15] = Cytotoxicity against MDCK cells assessed as drug level causing microscopically detectable alteration of normal cell morphology; type: cell-based, Canis lupus familiaris; details: dog
Feline coronavirus = assay: Antiviral activity against Feline coronavirus in feline […] cells assessed as inhibition of virus-induced cytopathicity; type: functional, organism-based; details: Alphacoronavirus 1
Punta Toro virus = assay: Antiviral activity against Punta Toro virus in african green monkey Vero cells assessed as protection against virus-induced cytopathicity; type: functional, organism-based; method in brief: as §3
Human respirovirus 3 = assay: Antiviral activity against Parainfluenza virus type 3 in african green monkey Vero cells assessed as protection against virus-induced cytopathicity; type: functional, organism-based; details: Human respirovirus 3, Vero; method in brief: as §3
[16] = tested on: Human immunodeficiency virus 1; assay: Antiviral activity against HIV1 3B in human CEM cells assessed as protection against virus-induced cytopathicity after 4 days; type: functional, organism-based; details: Human immunodeficiency virus 1, 3B, CCRF-CEM, 96 h; method in brief: as §4
Coxsackievirus B4 [17] = assay: Antiviral activity against Coxsackievirus B4 in human HeLa cells assessed as protection against virus-induced cytopathicity; type: functional, organism-based; details: Enterovirus B; method in brief: as §3
Human alphaherpesvirus 2 = assay: Antiviral activity against HSV2 G in human HEL cells assessed as protection against virus-induced cytopathicity; type: functional, organism-based; details: Human alphaherpesvirus 2, strain G; method in brief: as §3
[18] = Cytotoxicity against human HeLa cells assessed as drug level causing microscopically detectable alteration of normal cell morphology after 3 days; type: cell-based; method in brief: as §2
Influenza A virus [19] = assay: Antiviral activity against influenza H1N1 virus in MDCK cells assessed as reduction of virus-induced cytopathicity by MTS method; type: functional, organism-based
Human alphaherpesvirus 1 [20] = assay: Antiviral activity against HSV1 KOS in human HEL cells assessed as protection against virus-induced cytopathicity; type: functional, organism-based; details: Human alphaherpesvirus 1, KOS
[21] = Cytotoxicity against human HEL cells assessed as drug level causing microscopically detectable alteration of normal cell morphology after 3 days; type: cell-based
[22] = Cytotoxicity against MDCK cells by MTS assay; type: cell-based, Canis lupus familiaris; details: dog
[23] = target: Human immunodeficiency virus type 1 reverse transcriptase (Human immunodeficiency virus 1, UniProt Q72547, K103N); assay: Inhibition of HIV1 reverse transcriptase p66/p51 K103N mutant; details: read-out: IC50; method in brief: as §5
[24] = tested on: Respiratory syncytial virus; assay: Antiviral activity against RSV Long in human HeLa cells assessed as protection against virus-induced cytopathicity; type: functional, organism-based; method in brief: as §3
[25] = Antiproliferative activity against human Molt4/C8 cells after 3 days; type: cell-based; details: MOLT-4, 72 h; method in brief: as §1
Influenza A virus [26] = assay: Antiviral activity against influenza H1N1 virus in MDCK cells assessed as reduction of virus-induced cytopathicity by visual cytopathic effect scoring method; type: functional, organism-based
[27] = tested on: Vesicular stomatitis virus; assay: Antiviral activity against VSV in human HeLa cells assessed as protection against virus-induced cytopathicity; type: functional, organism-based

Structure (SMILES)	EC50 [1]	MCC at 72 h [2]	EC50 (Influenza B virus [3])	EC50 (Coxsackievirus B4 [5])	EC50 (Vaccinia virus)	EC50 (Influenza A virus H3N2 [6])	EC50 (Influenza A virus H3N2 [7])	EC50 (Sindbis virus)	EC50 (Human alphaherpesvirus 1 [8])	EC50 (Influenza B virus [13])	MCC [15]	EC50 (Punta Toro virus)	EC50 (Human respirovirus 3)	EC50 (Coxsackievirus B4 [17])	EC50 (Human alphaherpesvirus 2)	MCC at 72 h [18]	EC50 (Human alphaherpesvirus 1 [20])	MCC at 72 h [21]	CC50 [22]	EC50 (Influenza A virus [26])	other results
Cc1cc(C)cc(S(=O)(=O)c2c(C(=O)NCC(N)=O)[nH]c3ccc(Br)cc23)c1	> 20 µM	100 µM	> 4 µM	> 20 µM	> 20 µM	> 4 µM	> 4 µM	> 20 µM	> 20 µM	> 4 µM	20 µM	> 20 µM	> 20 µM	4 µM	> 20 µM	100 µM	> 20 µM	100 µM	9.8 µM	> 4 µM	IC50 (CCRF-CEM): 31 µM; EC50 [4]: > 20 µM; IC50 (L1210): 40 µM; CC50 [9]: 53 µM; EC50 [10]: 43 µM; EC50 (Felid alphaherpesvirus 1): > 20 µM; IC50 [11]: 0.026 µM; IC50 [12]: 2.21 µM; IC50 [14]: 0.199 µM; EC50 (Feline coronavirus): > 20 µM; EC50 [16]: 0.0026 µM; EC50 (Influenza A virus [19]; Influenza A virus, H1N1, MDCK): > 4 µM; IC50 [23]: 0.782 µM; EC50 [24]: 20 µM; IC50 [25]: 17 µM; EC50 [27]: > 20 µM
Nc1ncnc2c1ncn2C[C@H](O)CO [(S)-DHPA]	–	> 250 µM	–	> 250 µM	–	–	–	> 250 µM	–	–	–	> 250 µM	> 250 µM	> 250 µM	–	> 250 µM	–	–	–	–	EC50 [4]: > 250 µM; EC50 [24]: > 250 µM; EC50 [27]: > 250 µM
NC12CC3CC(CC(C3)C1)C2 [AMANTADINE]	–	–	> 100 µM	–	–	100 µM	75.3 µM	–	–	> 100 µM	> 100 µM	–	–	–	–	–	–	–	> 100 µM	> 100 µM	EC50 (Influenza A virus [19]; Influenza A virus, H1N1, MDCK): > 100 µM
O=c1[nH]c(=O)n([C@H]2C[C@H](O)[C@@H](CO)O2)cc1/C=C/Br [BRIVUDINE]	> 250 µM	–	–	–	4 µM	–	–	–	–	–	–	–	–	–	29 µM	–	0.02 µM	> 250 µM	–	–	–
Nc1ccn(C[C@@H](CO)OCP(=O)(O)O)c(=O)n1 [CIDOFOVIR]	> 250 µM	–	–	–	20 µM	–	–	–	1 µM	–	–	–	–	–	1 µM	–	2 µM	> 250 µM	–	–	–
Nc1nc2c(ncn2COC(CO)CO)c(=O)[nH]1 [GANCICLOVIR]	> 100 µM	–	–	–	> 100 µM	–	–	–	–	–	–	–	–	–	0.2 µM	–	–	> 100 µM	–	–	CC50 [9]: > 100 µM; EC50 (Felid alphaherpesvirus 1): 1.2 µM; EC50 (Feline coronavirus): > 100 µM
NC(=O)c1ncn([C@@H]2O[C@H](CO)[C@@H](O)[C@H]2O)n1 [RIBAVIRIN]	125 µM	> 250 µM	4 µM	≥ 250 µM	112 µM	–	8.1 µM	250 µM	> 250 µM	4.8 µM	> 100 µM	50 µM	> 50 µM	50 µM	250 µM	> 250 µM	> 250 µM	> 250 µM	> 100 µM	900 µM	EC50 (Influenza A virus [19]; mdck): 8400 µM; EC50 [24]: 10 µM
CC(N)C12CC3CC(CC(C3)C1)C2 (stereo unspecified) [RIMANTADINE]	–	–	> 100 µM	–	–	> 100 µM	> 100 µM	–	–	> 100 µM	> 100 µM	–	–	–	–	–	–	–	> 100 µM	45 µM	EC50 (Influenza A virus [19]; Influenza A virus, H1N1, MDCK): 33.2 µM
